Source: PubChem
Rows were chosen to be rich in hits. Some 2.3% of all compounds tested hit in one or more screens of this group.
MEKK2 mut-MEK5: signal of MEK5 binding to mutant human MEKK2 PB1 domain; bead flow cytometry, Alexa488-MEK5 binding to MEKK2 mutant; percent response, % at 10 µM; 0.35% of 290,000 active; AID 1530; in the data active = percent response above about 24%, passing the limit was not always enough
ABCB1 inh: inhibitors of human ABCB1 transporter, ABCG2 counter-screen; P08183; CCRF-Adr cells, JC-1 efflux, flow cytometry; inhibition, % at 6.6 µM; 0.067% of 190,000 active; in the data active = inhibition above about 40%;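 also: higher value means more JC-1 retained so stronger ABCB1 efflux block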
MEKK3 PB1 HTS: modulators (inhibitors or enhancers) of MEK5 binding to human MEKK3 PB1 domain. bead-based flow cytometry, Alexa488-MEK5 binding to MEKK3; actives lie on both sides; 0 = blocked by unlabeled MEK5, 100 = vehicle. binding response (% of control), % at 10 µM. 1.4% of 290,000 active. Q99759;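 active = binding response more than 3 SD above or below the average of its plate-row segment, actives on both sides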;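 also: Alexa488 bead fluorescence after subtracting the streptavidin-only scavenger bead signal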
ABCG2 block: blocks JC-1 efflux by human ABCG2 transporter; Q9UNQ0; IgMXP3 cells, flow cytometry; inhibition, % at 6.6 µM; 0.1% of 190,000 active; AID 1325;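 active = inhibition above 80%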
Target sequence (Q9UNQ0 whole entry, looked up): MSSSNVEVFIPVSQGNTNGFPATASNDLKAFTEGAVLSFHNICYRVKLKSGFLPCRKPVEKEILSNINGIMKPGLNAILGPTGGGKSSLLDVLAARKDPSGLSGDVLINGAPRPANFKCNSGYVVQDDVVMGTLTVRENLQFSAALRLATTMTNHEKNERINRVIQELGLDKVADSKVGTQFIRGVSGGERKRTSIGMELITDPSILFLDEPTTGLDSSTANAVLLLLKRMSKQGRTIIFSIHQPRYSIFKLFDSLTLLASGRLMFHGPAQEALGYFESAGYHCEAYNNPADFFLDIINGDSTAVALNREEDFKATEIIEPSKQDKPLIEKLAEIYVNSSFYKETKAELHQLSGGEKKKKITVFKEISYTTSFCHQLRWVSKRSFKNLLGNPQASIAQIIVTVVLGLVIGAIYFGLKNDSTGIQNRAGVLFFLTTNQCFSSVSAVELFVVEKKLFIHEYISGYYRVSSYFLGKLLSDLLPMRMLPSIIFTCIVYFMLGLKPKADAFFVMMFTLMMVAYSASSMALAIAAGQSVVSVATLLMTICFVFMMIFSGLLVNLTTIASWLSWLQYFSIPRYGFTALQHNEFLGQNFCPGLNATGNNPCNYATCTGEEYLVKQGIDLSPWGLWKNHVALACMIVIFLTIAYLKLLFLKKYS
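Test system: IgMXP3 (ABCG2) plus far-red-tagged CCRF-Adr (ABCB1) cells / Amount: 3 million cells/mL in well / Reagent: JC-1 transporter substrate / Timing: 10 min compound exposure, 25 °C / Signal: flow cytometry, 530 nm JC-1 signal / Read-out: percent efflux inhibition, scaled nicardipine 100% to DMSO 0% / Benchmarks: nicardipine as high control, DMSO as low control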
MEKK2 WT-MEK5: raises or lowers MEK5 binding to wildtype human MEKK2 PB1 domain; bead flow cytometry, Alexa488-MEK5 binding to MEKK2 WT; actives lie on both sides; AID 1531; Q9Y2U5; 1.1% of 290,000 active; binding response (% of control), % at 10 µM; in the data active = binding response below about 67% or above about 130%
ABCB1 confirm: inhibits human ABCB1 efflux, confirmed at single point; 7% of 270 active; AID 1451; shares compounds with ABCG2 block; inhibition, % at 6.6 µM; CCRF-Adr cells, JC-1 efflux, flow cytometry;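 active = inhibition of pump activity above 50%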
ABCG2 confirm: confirmation of human ABCG2 transporter inhibitors, ABCB1 counter-screen; shares compounds with ABCG2 block; IgMXP3 cells, JC-1 efflux, flow cytometry; inhibition, % at 6.6 µM; 6% of 270 active; AID 1453;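 active = inhibition above 50%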
IgMXP3 fluor: IgMXP3 autofluorescence flag for ABCG2 confirmation; shares compounds with ABCG2 block; IgMXP3 cells, compound autofluorescence 488/530 nm, flow; hits give high values; fluorescence at 6.6 µM; 30% of 270 active; AID 1480;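 active = fluorescence in ABCG2-expressing cells above the plate's control-well mean plus 3 SD, cut at about 15 in these data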
CCRF-Adr fluor: counter-screen for ABCB1 inhibitors: compound fluorescence in CCRF-Adr cells | shares compounds with ABCG2 block | compound autofluorescence 488/530 nm, flow cytometry; hits give high values | fluorescence at 6.6 µM | 30% of 270 active;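 active = fluorescence beyond the plate control mean plus 3 SD, with a fluorescence-to-maximum score over 2, cut at about 25 in these data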
Of the large screens only hits and unclear results are named; the others gave an inactive call (follow-up assays come after a bar, where shown).

COc1cc(SC)ccc1C(=O)Nc1ccccc1	ABCG2 block 84 | ABCB1 confirm inactive | ABCG2 confirm inactive | IgMXP3 fluor 18 | CCRF-Adr fluor 30
CCN1/C(=C/C=C/c2oc3ccc4ccccc4c3[n+]2CC)Oc2ccc3ccccc3c21	ABCG2 block 184 (no result: MEKK2 mut-MEK5, MEKK3 PB1 HTS, MEKK2 WT-MEK5) | ABCB1 confirm 69 | ABCG2 confirm inactive | IgMXP3 fluor 546 | CCRF-Adr fluor 228
Cc1ccc(NC(=O)Nc2ccccc2)cc1[N+](=O)[O-]	ABCG2 block 95 | ABCB1 confirm inactive | ABCG2 confirm inactive | IgMXP3 fluor inactive | CCRF-Adr fluor inactive
CCN(C(=O)c1cn(C)c(=O)c2ccccc12)c1ccccc1F	none (no result: ABCB1 inh, ABCG2 block)
Cc1ccc(S(=O)(=O)N2CCC(C(=O)N3CCCC3C(=O)N[C@@H](CC(C)C)C(=O)NCC(N)=O)CC2)cc1 (some centres not stated)	none (no result: ABCB1 inh, ABCG2 block)
N#Cc1ccc(-c2ccc(OCC(=O)NCCc3ccccc3)cc2)cc1	ABCG2 block 82 | ABCB1 confirm inactive | ABCG2 confirm inactive | IgMXP3 fluor inactive | CCRF-Adr fluor 31
CCSc1nc2cc(OC)c(OC)cc2c(=O)n1CCc1ccccc1	none | ABCB1 confirm inactive | ABCG2 confirm inactive | IgMXP3 fluor inactive | CCRF-Adr fluor inactive
O=C(NNS(=O)(=O)c1ccc([N+](=O)[O-])cc1)C(=O)Nc1cccc(C(=O)O)c1	none (no result: ABCB1 inh, ABCG2 block)
CCN(CC)P(=O)(Nc1cccc(C(F)(F)F)c1)c1ccc(N(C)C)cc1NC(=O)c1ccco1 (configuration not stated)	ABCB1 inh 56 (no result: MEKK2 mut-MEK5, MEKK3 PB1 HTS, MEKK2 WT-MEK5) | ABCB1 confirm 62 | ABCG2 confirm inactive | IgMXP3 fluor inactive | CCRF-Adr fluor 37
COc1ccc(NC(=O)N2CCCC2C(=O)NCc2ccc(F)cc2)cc1 (configuration not stated)	none
Cc1ccc2nc(NC(=O)CCNS(=O)(=O)c3cccs3)sc2c1	none
O=C(NCCCc1ccccc1)Nc1cccc(Cl)c1	ABCG2 block 94 | ABCB1 confirm inactive | ABCG2 confirm inactive | IgMXP3 fluor inactive | CCRF-Adr fluor inactive
CCCN1C(=O)/C(=C/c2c(NCCCOC(C)C)nc3c(C)cccn3c2=O)SC1=S	ABCB1 inh 62, ABCG2 block 89 | ABCB1 confirm inactive | ABCG2 confirm inactive | IgMXP3 fluor 141 | CCRF-Adr fluor 178
CC(SCc1ccccc1)C(=O)Nc1ccccc1 (configuration not stated)	none (no result: ABCB1 inh, ABCG2 block)
O=C(c1ccc2snnc2c1)N1CCN(c2ccccn2)CC1	none
CC12COC3(C(=O)Nc4ccc([N+](=O)[O-])cc4)CC1CCC32C (configuration not stated)	ABCG2 block 112 | ABCB1 confirm inactive | ABCG2 confirm inactive | IgMXP3 fluor inactive | CCRF-Adr fluor inactive
COCCn1c(C)cc(C(=O)CSc2cc(C)c3ccccc3n2)c1C	ABCG2 block 92 | ABCB1 confirm inactive | ABCG2 confirm inactive | IgMXP3 fluor inactive | CCRF-Adr fluor inactive
Cc1cc(C)n(-c2ccc(Cl)c(C(=O)Nc3cc(C(F)(F)F)ccc3Cl)n2)n1	ABCG2 block 116 | ABCB1 confirm inactive | ABCG2 confirm inactive | IgMXP3 fluor inactive | CCRF-Adr fluor inactive
COc1cccc(-c2nc(N3CC(C)CC(C)C3)c3ccccc3n2)c1O (configuration not stated)	none (no result: MEKK2 mut-MEK5, MEKK3 PB1 HTS, MEKK2 WT-MEK5) | ABCB1 confirm 72 | ABCG2 confirm inactive | IgMXP3 fluor inactive | CCRF-Adr fluor inactive
COc1ccc(C)cc1NC(=S)N1CC(C)OC(C)C1 (configuration not stated)	none (no result: ABCB1 inh, ABCG2 block)
NC(=O)C1CCN(C(=O)CCC(=O)c2ccc(F)cc2)CC1	none (no result: ABCB1 inh, ABCG2 block)
Cc1cc(NC(=O)C(C)C)n(-c2nc3ccccc3s2)n1	ABCG2 block 81 | ABCB1 confirm inactive | ABCG2 confirm inactive | IgMXP3 fluor inactive | CCRF-Adr fluor inactive
Cc1c(C(=O)Nc2ccc(F)cc2)c2ccccn2c1CCc1ccncc1	none | ABCB1 confirm inactive | ABCG2 confirm inactive | IgMXP3 fluor inactive | CCRF-Adr fluor inactive
O=C(Nc1cccc(Cl)c1)Nc1ccc2c(c1)OCO2	none | ABCB1 confirm inactive | ABCG2 confirm inactive | IgMXP3 fluor inactive | CCRF-Adr fluor inactive
C/C=C\C=C/C(=O)Nc1cccc(C2=NOC3(C2)C[C@@H](C(N)=O)N(C(=O)COc2ccc(Cl)cc2)C3)c1 (some centres not stated)	none (no result: ABCB1 inh, ABCG2 block)
CCOc1ccc(OCC)c(NC(=O)CN2CCN(c3cccc(C)c3)CC2)c1	none (no result: MEKK2 mut-MEK5, MEKK3 PB1 HTS, MEKK2 WT-MEK5) | ABCB1 confirm inactive | ABCG2 confirm inactive | IgMXP3 fluor inactive | CCRF-Adr fluor inactive
CCOc1cc(/C=C2\COc3ccccc3C2=O)cc(Br)c1OCC(=O)N(C)C	none (no result: ABCB1 inh, ABCG2 block)
COCCn1c(SCc2csc(-c3ccccc3)n2)nc2ccccc21	none | ABCB1 confirm inactive | ABCG2 confirm inactive | IgMXP3 fluor 15 | CCRF-Adr fluor 72
COc1ccccc1-c1cc(C(=O)N/N=C/C=C/c2ccccc2[N+](=O)[O-])c2ccccc2n1	none
CC(=O)c1cc(C(=O)N2CCCC(C(=O)c3ccc(Cl)cc3)C2)cs1 (configuration not stated)	none (no result: ABCB1 inh, ABCG2 block)
CCOc1nc(SCCOc2ccc(C)cc2)nc(N(C)C)n1	ABCG2 block 103 | ABCB1 confirm inactive | ABCG2 confirm inactive | IgMXP3 fluor inactive | CCRF-Adr fluor inactive
COCc1cc(CN2CCN(CCc3ccccc3)C(CCO)C2)ccc1OC (configuration not stated)	none (no result: ABCB1 inh, ABCG2 block)
COc1ccc(NC(=S)NCc2cccn2C)cc1	none | ABCB1 confirm inactive | ABCG2 confirm inactive | IgMXP3 fluor inactive | CCRF-Adr fluor inactive
COCCn1c(SCC(=O)N2CCc3ccccc3C2)nc2cc(Cl)ccc2c1=O	none | ABCB1 confirm inactive | ABCG2 confirm inactive | IgMXP3 fluor inactive | CCRF-Adr fluor inactive
O=C(COC(=O)COc1ccc(Br)cc1)Nc1cccnc1Cl	none
CCOC(=O)N1CCN(/C=C(\C#N)c2nc3ccccc3s2)CC1	ABCB1 inh 64, ABCG2 block 87 | ABCB1 confirm inactive | ABCG2 confirm inactive | IgMXP3 fluor inactive | CCRF-Adr fluor inactive
O=C(CS(=O)(=O)Cc1ccccc1)N1CCN(c2ccccc2F)CC1	none (no result: ABCB1 inh, ABCG2 block)
CC(C)CCn1c(O)c(N=Nc2ccccn2)c2ccccc21	ABCG2 block 87 | ABCB1 confirm inactive | ABCG2 confirm inactive | IgMXP3 fluor inactive | CCRF-Adr fluor inactive
COc1cc(OC)c(C2Nc3ccccc3NC3=C2C(=O)CC(C)(C)C3)cc1OC (configuration not stated)	none (no result: ABCB1 inh, ABCG2 block)
COC(=O)C1=C(C)NC(C)=C(C(=O)OC)C1c1ccc(-c2cccc(Cl)c2Cl)o1	ABCG2 block 85 | ABCB1 confirm inactive | ABCG2 confirm inactive | IgMXP3 fluor inactive | CCRF-Adr fluor inactive
CC(=O)Oc1c(/C=C(\C#N)C(N)=O)[nH]c2ccccc12	ABCB1 inh 163, ABCG2 block 200 | ABCB1 confirm inactive | ABCG2 confirm inactive | IgMXP3 fluor 132 | CCRF-Adr fluor 272
Cc1ccc2oc(C(=O)NCC3CCOCC3)c(C)c2c1	none (no result: ABCB1 inh, ABCG2 block)
